Converted amounts (≈) assume the structure as drawn. The source made the active and inactive calls. No cut-off for these calls is given here.
What was measured:
Type in all cases: functional
Micrococcus luteus [1] = experiment: Antibacterial activity against Micrococcus luteus ATCC 9631 at 50 mg/ml after 24 hrs by agar diffusion test; settings: for zone of inhibition at 50000 µg/mL: ATCC 9631, 24 h, read-out: DIZ
Summary of the method: (§1)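 Agar diffusion: wells in agar filled with […] DMSO solution of compound at various concentrations; diameter of clear zone around application point measured. Bacteria grown 24 h at 37 °C on nutrient agar. Compounds first screened at 50 mg/ml; those active then tested at lower concentrations. Bracketed value = lowest concentration (mg/ml) giving zone >11 mm, reported only if activity retained at ≤1.25 mg/ml.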

Saccharomyces cerevisiae = experiment: Antifungal activity against Saccharomyces cerevisiae ATCC 9763 at 50 mg/ml after 72 hrs by agar diffusion test; settings: for zone of inhibition at 50000 µg/mL: ATCC 9763, 72 h, read-out: DIZ
Summary of the method: (§2)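 Agar diffusion: yeasts grown on yeast peptone dextrose agar and fungi on potato dextrose agar. Wells are filled with […] of compound solution in DMSO at various concentrations, and the clear-zone diameter is measured. Bracketed values give the lowest concentration (mg/ml) that produces a zone >11 mm. A first screen is run at 50 mg/ml.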

Escherichia coli = experiment: Antibacterial activity against Escherichia coli ATCC 8739 at 50 mg/ml after 24 hrs by agar diffusion test; settings: for zone of inhibition at 50000 µg/mL: ATCC 8739, 24 h, read-out: DIZ; summary of the method: as §1
Bacillus mycoides = experiment: Antibacterial activity against Bacillus mycoides DSMZ 274 at 50 mg/ml after 24 hrs by agar diffusion test; settings: for zone of inhibition at 50000 µg/mL: DSMZ 274, 24 h, read-out: DIZ; summary of the method: as §1
Bacillus subtilis = experiment: Antibacterial activity against Bacillus subtilis ATCC 6633 at 50 mg/ml after 24 hrs by agar diffusion test; settings: for zone of inhibition at 50000 µg/mL: ATCC 6633, 24 h, read-out: DIZ; summary of the method: as §1
Bacillus = experiment: Antibacterial activity against Bacillus idosus B 241 at 50 mg/ml after 24 hrs by agar diffusion test; settings: for zone of inhibition at 50000 µg/mL: B 241, 24 h, read-out: DIZ; summary of the method: as §1
Micrococcus luteus [2] = experiment: Antibacterial activity against Sarcina lutea ATCC 9341 at 50 mg/ml after 24 hrs by agar diffusion test; settings: for zone of inhibition at 50000 µg/mL: ATCC 9341, 24 h, read-out: DIZ
Summary of the method: (§3)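 Agar diffusion: bacteria grown 24 h at 37 °C on nutrient agar. Wells in the agar are filled with […] of compound solution in DMSO at various concentrations. The diameter of the clear zone around the application point is measured. Bracketed values give the lowest concentration (mg/ml) that produces a zone >11 mm. A first screen is run at 50 mg/ml.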

Candida tropicalis = experiment: Antifungal activity against Candida tropicalis ATCC 20336 at 50 mg/ml after 72 hrs by agar diffusion test; settings: for zone of inhibition at 50000 µg/mL: ATCC 20336, 72 h, read-out: DIZ; summary of the method: as §2
[3] = system: Mycobacterium tuberculosis; experiment: Antimycobacterial activity against Mycobacterium tuberculosis H37Rv after 45 days
Summary of the method: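 Canetti proportion method. Compound in DMSO is added to Löwenstein–Jensen egg medium before coagulation (30 min, 85 °C), tested at three levels plus a lower one where needed. Tubes are inoculated with H37Rv at 10⁵ cells/ml and incubated 45 days at 37 °C. Colony counts versus drug-free control give percentage inhibition.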

Acinetobacter johnsonii = experiment: Antibacterial activity against Acinetobacter johnsonii ATCC 17909 at 50 mg/ml after 24 hrs by agar diffusion test; settings: for zone of inhibition at 50000 µg/mL: ATCC 17909, 24 h, read-out: DIZ; summary of the method: as §1
Bacillus cereus = experiment: Antibacterial activity against Bacillus cereus ATCC 11778 at 50 mg/ml after 24 hrs by agar diffusion test; settings: for zone of inhibition at 50000 µg/mL: ATCC 11778, 24 h, read-out: DIZ; summary of the method: as §1
Penicillium chrysogenum = experiment: Antifungal activity against Penicillium chrysogenum CECT 2802 at 50 mg/ml after 72 hrs by agar diffusion test; settings: for zone of inhibition at 50000 µg/mL: CECT 2802, 72 h, read-out: DIZ; summary of the method: as §2
Priestia megaterium = experiment: Antibacterial activity against Bacillus megaterium NRRL 1353895 at 50 mg/ml after 24 hrs by agar diffusion test; settings: for zone of inhibition at 50000 µg/mL: NRRL 1353895, 24 h, read-out: DIZ; summary of the method: as §1
Staphylococcus aureus = experiment: Antibacterial activity against Staphylococcus aureus NRRL B 313 at 50 mg/ml after 24 hrs by agar diffusion test; settings: for zone of inhibition at 50000 µg/mL: NRRL B 313, 24 h, read-out: DIZ; summary of the method: as §3
[4] = system: Mycobacterium tuberculosis; experiment: Ratio of ethambutol dihydrochloride MIC to compound MIC for Mycobacterium tuberculosis H37Rv

| SMILES | zone of inhibition at 50000 µg/mL (Micrococcus luteus [1]) [mm] | diameter of the inhibition zone (DIZ) (Saccharomyces cerevisiae) | diameter of the inhibition zone (DIZ) (Escherichia coli) | zone of inhibition at 50000 µg/mL (Bacillus mycoides) [mm] | zone of inhibition at 50000 µg/mL (Bacillus subtilis) [mm] | zone of inhibition at 50000 µg/mL (Bacillus) [mm] | zone of inhibition at 50000 µg/mL (Micrococcus luteus [2]) [mm] | diameter of the inhibition zone (DIZ) (Candida tropicalis) | MIC [3] [µM] | zone of inhibition at 50000 µg/mL (Acinetobacter johnsonii) [mm] | zone of inhibition at 50000 µg/mL (Bacillus cereus) [mm] | zone of inhibition at 50000 µg/mL (Penicillium chrysogenum) [mm] | zone of inhibition at 50000 µg/mL (Priestia megaterium) [mm] | zone of inhibition at 50000 µg/mL (Staphylococcus aureus) [mm] | diameter of the inhibition zone (DIZ) (Micrococcus luteus [1]) | diameter of the inhibition zone (DIZ) (Bacillus mycoides) | diameter of the inhibition zone (DIZ) (Bacillus subtilis) | diameter of the inhibition zone (DIZ) (Micrococcus luteus [2]) | diameter of the inhibition zone (DIZ) (Bacillus cereus) | diameter of the inhibition zone (DIZ) (Priestia megaterium) | also measured |
| --- | --- | --- | --- | --- | --- | --- | --- | --- | --- | --- | --- | --- | --- | --- | --- | --- | --- | --- | --- | --- | --- |
| CC[C@H](CO)NCc1ccccc1O | 11 | inactive | inactive | 14 | 17 | 11 | 12 | inactive | 25.6 (≈ 5 µg/mL) | 13 | 14 | 12 | 12 | 12 | – | – | – | – | – | – | – |
| CC[C@H](CO)N1C(=O)c2cccc3cccc(c23)C1=O | – | inactive | inactive | – | – | – | – | inactive | > 18.6 | – | – | 10 | – | – | inactive | inactive | inactive | inactive | inactive | inactive | diameter of the inhibition zone (DIZ) (Bacillus): inactive; diameter of the inhibition zone (DIZ) (Acinetobacter johnsonii): inactive; diameter of the inhibition zone (DIZ) (Staphylococcus aureus): inactive |
| CC[C@@H](CO)NC(=O)c1ccccc1C(=O)N[C@@H](CC)CO | – | – | – | – | – | – | – | – | > 16.2 | – | – | – | – | – | – | – | – | – | – | – | Ratio [4]: 2 |
| CC[C@H](CO)n1cnc2ccccc2c1=O | – | inactive | inactive | – | – | 14 | – | inactive | 22.9 (≈ 5 µg/mL) | 14 | – | – | – | – | inactive | inactive | inactive | inactive | inactive | inactive | diameter of the inhibition zone (DIZ) (Penicillium chrysogenum): inactive; diameter of the inhibition zone (DIZ) (Staphylococcus aureus): inactive |
| CC[C@H](CO)NC1c2ccccc2-c2ccccc21 | 17 | – | – | 17 | – | 15 | 17 | – | 19.7 (≈ 5 µg/mL) | 16 | – | 20 | 22 | 12 | – | – | inactive | – | inactive | – | zone of inhibition at 50000 µg/mL (Saccharomyces cerevisiae): 22 mm; zone of inhibition at 50000 µg/mL (Escherichia coli): 12 mm; zone of inhibition at 50000 µg/mL (Candida tropicalis): 17 mm |
| CC[C@H](CO)NCc1cccc2ccccc12 | 17 | – | – | 18 | 17 | 18 | 13 | – | 21.8 (≈ 5 µg/mL) | 20 | 15 | 22 | 10 | 16 | – | – | – | – | – | – | zone of inhibition at 50000 µg/mL (Saccharomyces cerevisiae): 32 mm; zone of inhibition at 50000 µg/mL (Escherichia coli): 28 mm; zone of inhibition at 50000 µg/mL (Candida tropicalis): 30 mm |
| CC[C@H](CO)NCc1ccc2ccc3cccc4ccc1c2c34 | 14 | – | inactive | 15 | 14 | 30 | 13 | – | 16.5 (≈ 5 µg/mL) | 14 | 14 | 14 | 13 | 13 | – | – | – | – | – | – | zone of inhibition at 50000 µg/mL (Saccharomyces cerevisiae): 35 mm; zone of inhibition at 50000 µg/mL (Candida tropicalis): 40 mm |
| CC[C@H](CO)NCc1ccc(CN[C@H](CC)CO)cc1 | – | inactive | inactive | – | 10 | – | – | inactive | 17.8 (≈ 5 µg/mL) | – | – | – | – | – | inactive | inactive | – | inactive | inactive | inactive | diameter of the inhibition zone (DIZ) (Bacillus): inactive; diameter of the inhibition zone (DIZ) (Acinetobacter johnsonii): inactive; diameter of the inhibition zone (DIZ) (Penicillium chrysogenum): inactive; diameter of the inhibition zone (DIZ) (Staphylococcus aureus): inactive |
| CC(C)=CCC/C(C)=C/CNCCNC1C2CC3CC(C2)CC1C3 (stereo unspecified) [SQ109] | – | – | – | – | – | – | – | – | – | – | – | – | – | – | – | – | – | – | – | – | Ratio [4]: 35 |

From ChEMBL document CHEMBL1932986, “Synthesis and in vitro antimycobacterial activity of compounds derived from (R)- and (S)-2-amino-1-butanol - The crucial role of the configuration” (Eur J Med Chem, 2012)
